Laboratory results reported in ChEMBL document CHEMBL1146506, “Sesquiterpene coumarins from Ferula fukanensis and nitric oxide production inhibitory effects” (J Nat Prod, 2004).
pIC50: −log10 of the molar value. Active and inactive are the calls of the source. No cut-off for these calls is given here.

Assays:
RAW264.7 [1] = experiment: Inhibition of LPS and INF-gamma-induced NO production in mouse RAW264.7 cells; type: functional, cell-based
Summary of the method: (§1)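 Cells seeded at 1.2 × 10^6 cells/mL, preincubated 2 h at 37 °C. Test compound added together with E. coli LPS (100 ng/mL) and recombinant mouse IFN-γ (0.33 ng/mL), then incubated at 37 °C, usually 16 h. Nitrite in chilled culture supernatant measured with Griess reagent (1% sulfanilamide in 5% H3PO4, 0.1% naphthylethylenediamine) against NaNO2 standards, read at 550 nm minus 630 nm background.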

RAW264.7 [2] = experiment: Inhibition of LPS and INF-gamma-induced NO production in mouse RAW264.7 cells at 10 ug/mL; type: functional, cell-based; summary of the method: as §1
RAW264.7 [3] = experiment: Cytotoxicity against mouse RAW264.7 cells at 10 ug/mL; type: cell-based
Summary of the method: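 MTT assay. Compound given at 0.3–10 µg/mL during LPS/IFN-γ treatment for 24 h.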

RAW264.7 [4] = experiment: Inhibition of LPS and INF-gamma-induced iNOS mRNA expression in mouse RAW264.7 cells by RT-PCR analysis; type: functional, cell-based
Summary of the method: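 Cells at 1.2 × 10^6 cells/mL, preincubated 2 h at 37 °C, then test compound added with LPS (100 ng/mL) and IFN-γ (0.33 ng/mL) for about 8 h. Total RNA (250 ng) reverse-transcribed with oligo(dT) primer. iNOS and GAPDH amplified with specific primers for 25 cycles (94 °C 1 min, 60 °C 1 min, 72 °C 1.5 min).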

| Structure (SMILES) | pIC50 (RAW264.7 [1]) | Activity (RAW264.7 [2]) | Activity (RAW264.7 [3]) | Activity (RAW264.7 [4]) |
| --- | --- | --- | --- | --- |
| CC(C)=CC(=O)C/C(C)=C/CC[C@@]1(C)Oc2c(c(=O)oc3cc(O)ccc23)[C@@H]1C | 4.61 | – | – | – |
| CC(C)=CCC/C(C)=C/CC[C@@]1(C)Oc2c(c(=O)oc3cc(O)ccc23)[C@H]1C | – | inactive | Non-toxic | – |
| CC(C)=CCC/C(C)=C/CC[C@@]1(C)Oc2c(c(=O)oc3cc(O)ccc23)[C@@H]1C | – | inactive | Non-toxic | – |
| CC(C)=CC(=O)C/C(C)=C/CC[C@@]1(C)Oc2c(c(=O)oc3cc(O)ccc23)[C@H]1C (relative stereo) | 4.51 | – | – | – |
| CC(C)=CC(=O)/C=C(\C)CCC[C@@]1(C)Oc2c(c(=O)oc3cc(O)ccc23)[C@@H]1C (relative stereo) [FUKANEFUROMARIN A] | 4.89 | – | – | – |
| CC(C)=CC(=O)/C=C(\C)CCC[C@@]1(C)Oc2c(c(=O)oc3cc(O)ccc23)[C@H]1C (relative stereo) [FUKANEFUROMARIN B] | 4.79 | – | – | – |
| CC(C)=CC(=O)/C=C(/C)CCC[C@@]1(C)Oc2c(c(=O)oc3cc(O)ccc23)[C@@H]1C (relative stereo) [FUKANEFUROMARIN C] | 4.95 | – | – | Dose-dependent effect |
| CC(C)=CC(=O)/C=C(/C)CCC[C@@]1(C)Oc2c(c(=O)oc3cc(O)ccc23)[C@H]1C (relative stereo) [FUKANEFUROMARIN D] | 5.05 | – | – | Dose-dependent effect |
